Data taken from ChEMBL document CHEMBL1125155, “Preparation and anticonvulsant activity of a series of functionalized alpha-aromatic and alpha-heteroaromatic amino acids” (J Med Chem, 1990).

How the values were obtained:
[1] = Neurological toxicity was determined using horizontal screen test in mice after intraperitoneal administration; assay type: organism-based; details: mouse, in vivo, ip
Outline: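 Male CF-1 mice, ip dosing in 30% PEG 400. Previously trained mice placed on a 13 × 13 cm no. 4 mesh wire screen on a vertical rod. Rod rotated 180°; failure to return to top within 1 min counted as impairment.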

[2] = tested on: Mus musculus; test: Concentration required to inhibit seizures was determined in MES test after (ip) administration in mice; assay type: functional
Outline: (§1)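 Male CF-1 mice; compounds dissolved in 30% polyethylene glycol 400, given ip. Screening at 30, 100, 300 mg/kg, four mice per dose, tested at 0.5, 1 and 4 h for protection against maximal electroshock seizures.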

[3] = tested on: Mus musculus; test: Concentration required to inhibit seizures was determined in MES test after (ip) administration in mice; Range is >100 to <300; assay type: functional
[4] = Neurological toxicity was determined using horizontal screen test in mice after intraperitoneal administration; Range is >100 to <300; assay type: organism-based; details: mouse, in vivo, ip
[5] = tested on: Mus musculus; test: Concentration required to inhibit seizures was determined in MES test after (ip) administration in mice; Range is >25 to <100; assay type: functional; outline: as §1
[6] = Protective index (TD50/ED50) was determined; assay type: functional
Outline: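 Ratio of horizontal-screen TD50 to MES ED50, both ip in male CF-1 mice given in 30% PEG 400. Both values taken at time of peak anticonvulsant activity, each from a dose-response curve (10–12 or 12 mice per dose).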

| SMILES | TD50 [1] | ED50 [2] | further results |
| --- | --- | --- | --- |
| CC(=O)NC(C(=O)NCc1cccc(F)c1)c1ccco1 (configuration not stated) | 136 mg/kg |  |  |
| CC(=O)NC(C(=O)NCc1ccccc1)c1ccc(O)cc1 (configuration not stated) |  | > 300 mg/kg |  |
| CC(=O)NC(C(=O)NCc1ccccc1)c1cc2ccccc2o1 (configuration not stated) |  |  | ED50 [3]: > 100 mg/kg; TD50 [4]: > 100 mg/kg |
| CC(=O)N[C@H](C(=O)NCc1ccccc1)c1ccccc1 | > 100 mg/kg | > 300 mg/kg |  |
| CC(=O)NC(C(=O)NCc1ccccc1)c1ccc2ccccc2c1 (configuration not stated) | > 300 mg/kg | > 300 mg/kg |  |
| CC(=O)NC(C(=O)NCc1ccccc1)c1ccc(C)o1 (configuration not stated) | 75.4 mg/kg |  |  |
| CCC1(c2ccccc2)C(=O)NC(=O)NC1=O [PHENOBARBITAL] |  | 21.8 mg/kg |  |
| CC(=O)N[C@@H](C)C(=O)NCc1ccccc1 | 841 mg/kg | 548 mg/kg |  |
| CC(=O)NC(C(=O)NCc1c(F)cccc1F)c1ccco1 (configuration not stated) |  |  | ED50 [5]: > 25 mg/kg |
| CC(=O)NC(C(=O)NCc1ccccc1)c1ccc[nH]1 (configuration not stated) | > 30 mg/kg |  |  |
| COc1ccc(C(NC(C)=O)C(=O)NCc2ccccc2)cc1 (configuration not stated) |  | > 300 mg/kg |  |
| CC(=O)N[C@H](C)C(=O)NCc1ccccc1 | 214 mg/kg | 54.8 mg/kg |  |
| CC(=O)NC(C(=O)NCc1ccccc1)c1cc2ccccc2s1 (configuration not stated) |  |  | ED50 [3]: > 100 mg/kg; TD50 [4]: > 100 mg/kg |
| CC(=O)NC(C(=O)NCc1ccccc1)c1cc(C)ccc1O (configuration not stated) |  | > 300 mg/kg |  |
| CC(=O)NC(C(=O)NCc1ccccc1)c1cccn1C (configuration not stated) |  | ~300 mg/kg |  |
| CC(=O)NC(C(=O)NCc1ccccc1)c1ccco1 (configuration not stated) | ~40 mg/kg | 10.3 mg/kg |  |
| CC(=O)NC(C(=O)NCc1ccccc1)c1ccccc1 (configuration not stated) | > 40 mg/kg | 32.1 mg/kg |  |
| CC(=O)N[C@H](C(=O)NCc1ccccc1)c1ccco1 | > 200 mg/kg | > 25 mg/kg |  |
| CC(=O)N[C@@H](C(=O)NCc1ccccc1)c1ccco1 | 23.8 mg/kg | 3.3 mg/kg | Ratio [6]: 7.2 |
| CC(=O)NC(C(=O)NCc1ccc(F)cc1)c1ccco1 (configuration not stated) | 144 mg/kg |  |  |
| CC(=O)NC(C(=O)NCc1ccccc1)c1ccsc1 (configuration not stated) | > 100 mg/kg |  |  |
| CC(=O)NC(C(=O)NCc1ccccc1)c1cccs1 (configuration not stated) | > 30 mg/kg |  |  |
| CC(=O)N[C@@H](C(=O)NCc1ccccc1)c1ccccc1 | > 80 mg/kg | 26.4 mg/kg |  |
| CC(=O)NC(C(=O)NCc1ccccc1)c1c[nH]c2ccccc12 (configuration not stated) | < 300 mg/kg | > 300 mg/kg |  |
